From ChEMBL document CHEMBL3414560, “Discovery of 4-(dihydropyridinon-3-yl)amino-5-methylthieno[2,3-d]pyrimidine derivatives as potent Mnk inhibitors: synthesis, structure-activity relationship analysis and biological evaluation” (Eur J Med Chem, 2015)
Active and inactive are the calls of the source. The calls are words filed in the database; no cut-off is given here.

Tests used:
MV4-11 [1] = experiment: Induction of cell cycle arrest in human MV4-11 cells assessed as accumulation at G1 phase at 20 uM after 24 hrs by FITC propidium iodide staining based flow cytometry (reference value: 58.1%); type: functional
MV4-11 [2] = experiment: Induction of cell cycle arrest in human MV4-11 cells assessed as accumulation at subG1 phase at 20 uM after 24 hrs by FITC propidium iodide staining based flow cytometry (reference value: 7.7%); type: functional
[3] = target: RAC-alpha serine/threonine-protein kinase (Homo sapiens) (UniProt P31749); experiment: Inhibition of PKBalpha (unknown origin) assessed as reduction in kinase activity at 10 uM using ATP
Sequence of RAC-alpha serine/threonine-protein kinase (Homo sapiens) (P31749 whole entry): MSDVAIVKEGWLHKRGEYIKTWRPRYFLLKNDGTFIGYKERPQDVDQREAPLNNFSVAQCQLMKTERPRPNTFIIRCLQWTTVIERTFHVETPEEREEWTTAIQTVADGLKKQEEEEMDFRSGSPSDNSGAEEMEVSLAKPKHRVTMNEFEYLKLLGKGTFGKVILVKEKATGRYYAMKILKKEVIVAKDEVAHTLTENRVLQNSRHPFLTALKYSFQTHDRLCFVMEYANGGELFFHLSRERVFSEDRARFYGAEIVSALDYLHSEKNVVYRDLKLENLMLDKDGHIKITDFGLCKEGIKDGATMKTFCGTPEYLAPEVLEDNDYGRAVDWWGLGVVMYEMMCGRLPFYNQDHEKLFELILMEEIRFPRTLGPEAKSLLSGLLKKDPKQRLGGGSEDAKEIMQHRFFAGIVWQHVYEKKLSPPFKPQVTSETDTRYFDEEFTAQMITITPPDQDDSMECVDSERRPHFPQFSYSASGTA

MV4-11 [4] = experiment: Induction of cell cycle arrest in human MV4-11 cells assessed as accumulation at G2/M phase at 20 uM after 24 hrs by FITC propidium iodide staining based flow cytometry (reference value: 17.5%); type: functional
MV4-11 [5] = experiment: Effect on total Mnk1 protein level in human MV4-11 cells at 20 uM after 24 hrs by Western blotting method; type: functional, cell-based
In short: (§1)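 MV-4-11 cells in RPMI-1640 with 10% FBS, exposed 24 h (DMSO diluent control); Western blot probing Mnk1, eIF4E, p-eIF4E Ser209, Bcl-2, Mcl-1, cyclin D1, PARP, cleaved PARP; β-actin as loading control; HRP-conjugated anti-mouse/anti-rabbit IgG secondaries.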

[6] = target: MAP kinase-interacting serine/threonine-protein kinase 2 (Homo sapiens, UniProt Q9HBH9); experiment: Inhibition of Mnk2 (unknown origin) pre-incubated for 10 mins before eIF4E peptide substrate addition by ADP-Glo kinase assay
Sequence of MAP kinase-interacting serine/threonine-protein kinase 2 (Q9HBH9 whole entry): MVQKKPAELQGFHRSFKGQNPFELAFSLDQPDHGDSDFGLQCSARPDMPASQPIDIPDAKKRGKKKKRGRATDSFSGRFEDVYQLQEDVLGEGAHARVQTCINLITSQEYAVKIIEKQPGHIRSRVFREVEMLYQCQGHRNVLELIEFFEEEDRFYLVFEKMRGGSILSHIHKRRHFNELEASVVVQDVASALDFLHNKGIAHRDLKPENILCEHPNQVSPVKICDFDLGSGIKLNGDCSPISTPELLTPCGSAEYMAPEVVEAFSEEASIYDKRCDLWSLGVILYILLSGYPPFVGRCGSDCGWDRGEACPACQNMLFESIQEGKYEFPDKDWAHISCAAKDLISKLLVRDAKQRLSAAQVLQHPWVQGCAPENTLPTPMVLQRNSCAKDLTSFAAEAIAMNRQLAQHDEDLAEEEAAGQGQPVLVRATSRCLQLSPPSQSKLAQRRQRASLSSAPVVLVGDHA

[7] = target: Receptor-type tyrosine-protein kinase FLT3 (Homo sapiens) (UniProt P36888); experiment: Inhibition of FLT3 (unknown origin) assessed as reduction in kinase activity at 10 uM using ATP
Sequence of Receptor-type tyrosine-protein kinase FLT3 (Homo sapiens) (P36888 whole entry): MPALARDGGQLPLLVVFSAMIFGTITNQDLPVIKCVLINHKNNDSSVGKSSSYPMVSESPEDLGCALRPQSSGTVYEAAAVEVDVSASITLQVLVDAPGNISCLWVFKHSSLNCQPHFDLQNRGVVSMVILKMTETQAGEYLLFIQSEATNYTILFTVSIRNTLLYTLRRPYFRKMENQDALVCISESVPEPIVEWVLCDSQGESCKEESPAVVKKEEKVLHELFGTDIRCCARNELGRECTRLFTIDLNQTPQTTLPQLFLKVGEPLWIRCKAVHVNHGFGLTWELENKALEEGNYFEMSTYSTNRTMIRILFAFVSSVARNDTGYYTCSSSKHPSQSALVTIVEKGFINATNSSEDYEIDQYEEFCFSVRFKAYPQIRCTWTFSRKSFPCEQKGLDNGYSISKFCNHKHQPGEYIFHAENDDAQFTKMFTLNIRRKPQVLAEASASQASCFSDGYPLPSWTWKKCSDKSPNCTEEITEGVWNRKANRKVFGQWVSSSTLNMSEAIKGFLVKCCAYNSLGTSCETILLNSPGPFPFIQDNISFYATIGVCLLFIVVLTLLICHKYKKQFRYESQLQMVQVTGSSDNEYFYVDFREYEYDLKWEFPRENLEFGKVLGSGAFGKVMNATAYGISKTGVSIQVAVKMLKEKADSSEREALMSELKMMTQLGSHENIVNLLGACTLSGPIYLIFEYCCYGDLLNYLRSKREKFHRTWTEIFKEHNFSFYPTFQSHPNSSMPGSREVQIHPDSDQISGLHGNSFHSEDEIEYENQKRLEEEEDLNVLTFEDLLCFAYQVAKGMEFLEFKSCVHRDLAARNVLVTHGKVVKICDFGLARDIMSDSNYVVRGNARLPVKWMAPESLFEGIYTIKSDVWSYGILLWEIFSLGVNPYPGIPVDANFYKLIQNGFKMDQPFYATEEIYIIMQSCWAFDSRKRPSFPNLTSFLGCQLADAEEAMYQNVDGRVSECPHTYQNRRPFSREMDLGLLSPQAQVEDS

MV4-11 [8] = experiment: Induction of apoptosis in human MV4-11 cells assessed as induction of PARP cleavage expression at 20 uM after 24 hrs by Western blotting method; type: functional, cell-based; in short: as §1
[9] = target: Serine/threonine-protein kinase pim-1 (Homo sapiens) (UniProt P11309); experiment: Inhibition of PIM1 (unknown origin) assessed as reduction in kinase activity at 10 uM using ATP
Sequence of Serine/threonine-protein kinase pim-1 (Homo sapiens) (P11309 whole entry, looked up): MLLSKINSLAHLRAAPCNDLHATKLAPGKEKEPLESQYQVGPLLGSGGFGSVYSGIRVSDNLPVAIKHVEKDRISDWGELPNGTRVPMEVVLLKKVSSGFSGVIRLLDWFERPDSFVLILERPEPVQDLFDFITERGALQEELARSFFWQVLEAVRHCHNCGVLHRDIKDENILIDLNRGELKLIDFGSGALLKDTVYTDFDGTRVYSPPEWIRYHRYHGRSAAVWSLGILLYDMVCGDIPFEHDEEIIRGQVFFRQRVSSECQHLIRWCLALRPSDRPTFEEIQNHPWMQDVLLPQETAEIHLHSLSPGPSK

MV4-11 [10] = experiment: Growth inhibition of human MV4-11 cells after 72 hrs by resazurin assay; type: functional; details: MV4-11, 72 h
[11] = target: Mitogen-activated protein kinase 14 (Homo sapiens) (UniProt Q16539); experiment: Inhibition of SAPK2a (unknown origin) assessed as reduction in kinase activity at 10 uM using ATP
Sequence of Mitogen-activated protein kinase 14 (Homo sapiens) (Q16539 whole entry): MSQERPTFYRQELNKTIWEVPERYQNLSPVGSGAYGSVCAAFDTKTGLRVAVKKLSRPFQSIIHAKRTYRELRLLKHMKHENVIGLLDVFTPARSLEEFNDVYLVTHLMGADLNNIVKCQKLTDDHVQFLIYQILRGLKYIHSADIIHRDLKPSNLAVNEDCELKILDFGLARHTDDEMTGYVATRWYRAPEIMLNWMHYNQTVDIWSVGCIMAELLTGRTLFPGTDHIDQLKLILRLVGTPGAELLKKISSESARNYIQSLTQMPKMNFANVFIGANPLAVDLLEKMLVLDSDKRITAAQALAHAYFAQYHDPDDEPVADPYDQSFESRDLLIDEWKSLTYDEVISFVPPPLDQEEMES

[12] = target: Mitogen-activated protein kinase 1 (Homo sapiens) (UniProt P28482); experiment: Inhibition of MAPK1 (unknown origin) assessed as reduction in kinase activity at 10 uM using ATP
Sequence of Mitogen-activated protein kinase 1 (Homo sapiens) (P28482 whole entry): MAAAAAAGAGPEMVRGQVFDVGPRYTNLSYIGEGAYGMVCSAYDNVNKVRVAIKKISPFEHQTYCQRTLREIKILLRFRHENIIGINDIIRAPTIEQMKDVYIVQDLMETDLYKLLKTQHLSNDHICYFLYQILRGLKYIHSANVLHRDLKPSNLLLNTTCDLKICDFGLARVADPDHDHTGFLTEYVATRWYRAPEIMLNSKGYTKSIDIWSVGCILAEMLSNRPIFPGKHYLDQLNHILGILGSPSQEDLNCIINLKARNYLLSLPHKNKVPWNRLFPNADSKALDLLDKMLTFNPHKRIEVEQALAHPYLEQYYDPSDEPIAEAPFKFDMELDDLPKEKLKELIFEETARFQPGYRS

[13] = target: T1, MAP kinase-interacting serine/threonine-protein kinase 1 (Homo sapiens, UniProt Q9BUB5); experiment: Inhibition of Mnk1 (unknown origin) pre-incubated for 10 mins before eIF4E peptide substrate addition by ADP-Glo kinase assay
Target sequence in this assay (Q9BUB5 whole entry): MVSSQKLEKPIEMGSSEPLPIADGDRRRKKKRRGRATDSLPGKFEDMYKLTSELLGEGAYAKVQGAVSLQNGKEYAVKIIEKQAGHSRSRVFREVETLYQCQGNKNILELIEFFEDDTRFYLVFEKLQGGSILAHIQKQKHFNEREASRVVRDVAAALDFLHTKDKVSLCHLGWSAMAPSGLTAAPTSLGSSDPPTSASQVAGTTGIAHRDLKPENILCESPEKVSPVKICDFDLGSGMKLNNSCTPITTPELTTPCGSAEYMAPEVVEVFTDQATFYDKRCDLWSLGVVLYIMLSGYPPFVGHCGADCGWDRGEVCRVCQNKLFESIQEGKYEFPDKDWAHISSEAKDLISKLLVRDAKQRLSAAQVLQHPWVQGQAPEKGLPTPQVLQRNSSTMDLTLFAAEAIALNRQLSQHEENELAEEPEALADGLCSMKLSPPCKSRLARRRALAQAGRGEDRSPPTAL

MV4-11 [14] = experiment: Reduction in cyclin D1 expression in human MV4-11 cells at 20 uM after 24 hrs by Western blotting method; type: functional, cell-based
In short: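 MV-4-11 AML cells grown in RPMI-1640 with 10% FBS, treated 24 h at the stated concentration against a DMSO diluent control. Lysates probed by Western blot for cyclin D1, with β-actin as loading control and HRP-conjugated anti-mouse/anti-rabbit IgG secondaries.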

MV4-11 [15] = experiment: Induction of apoptosis in human MV4-11 cells assessed as early apoptotic cells level at 20 uM after 24 hrs by FITC annexin-V/PI staining based flow cytometry (reference value: 3.02%); type: functional
In short: (§2)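 MV-4-11 cells seeded at 8 × 10^4, overnight at 37 °C, 5% CO2, then treated 24 h (DMSO diluent control); pellets collected (300 × g, 5 min), stained with FITC annexin V/PI kit and analysed by flow cytometry within 1 h; apoptotic = annexin V+/PI− plus annexin V+/PI+ cells.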

MV4-11 [16] = experiment: Induction of cell cycle arrest in human MV4-11 cells assessed as accumulation at S phase at 20 uM after 24 hrs by FITC propidium iodide staining based flow cytometry (reference value: 16.7%); type: functional
[17] = target: CDK9/cyclin T1 (Homo sapiens) (UniProt O60563+P50750); experiment: Inhibition of CDK9/cyclinT1 (unknown origin) assessed as reduction in kinase activity at 10 uM using ATP; type: protein-complex assay
MV4-11 [18] = experiment: Effect on total eIF4E protein level in human MV4-11 cells at 20 uM after 24 hrs by Western blotting method; type: functional, cell-based; in short: as §1
MV4-11 [19] = experiment: Induction of apoptosis in human MV4-11 cells assessed as reduction in Mcl1 expression at 20 uM after 24 hrs by Western blotting method; type: functional, cell-based; in short: as §1
MV4-11 [20] = experiment: Induction of apoptosis in human MV4-11 cells at 20 uM after 24 hrs by FITC annexin-V/PI staining based flow cytometry; type: functional; in short: as §2
MV4-11 [21] = experiment: Induction of apoptosis in human MV4-11 cells assessed as necrotic cells level at 20 uM after 24 hrs by FITC annexin-V/PI staining based flow cytometry (reference value: 0.1%); type: functional; in short: as §2
MV4-11 [22] = experiment: Induction of caspase-3/7 activation in human MV4-11 cells at 20 uM after 24 hrs; type: functional, cell-based
In short: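 MV-4-11 cells treated 24 h, DMSO diluent as control; caspase-3/7 activity measured with Apo-ONE homogeneous caspase-3/7 kit per manufacturer, read on plate reader; expressed as relative activity.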

[23] = target: CDK2/Cyclin A2 (Homo sapiens) (UniProt P24941+P20248); experiment: Inhibition of CDK2/cyclinA (unknown origin) assessed as reduction in kinase activity at 10 uM using ATP; type: protein-complex assay
Homo sapiens = species: Homo sapiens; experiment: Inhibition of PI3K (unknown origin) assessed as reduction in kinase activity at 10 uM using ATP
MV4-11 [24] = experiment: Induction of apoptosis in human MV4-11 cells assessed as late apoptotic cells level at 20 uM after 24 hrs by FITC annexin-V/PI staining based flow cytometry (reference value: 5.4%); type: functional; in short: as §2
[25] = target: Serine/threonine-protein kinase mTOR (Homo sapiens) (UniProt P42345); experiment: Inhibition of mTOR (unknown origin) assessed as reduction in kinase activity at 10 uM using ATP
MV4-11 [26] = experiment: Induction of apoptosis in human MV4-11 cells assessed as viable cells level at 20 uM after 24 hrs by FITC annexin-V/PI staining based flow cytometry (reference value: 91.49%); type: functional; in short: as §2
[27] = target: T1, MAP kinase-interacting serine/threonine-protein kinase 1; experiment: Inhibition of Mnk1 in human MV4-11 cells assessed as reduction in eIF4E Ser209 phosphorylation at 20 uM after 24 hrs by Western blotting method; type: cell-based; in short: as §1
Target sequence in this assay (Q9BUB5 whole entry, looked up): as the sequence (Q9BUB5 whole entry) above

inhibition [3]: inactive
Ki [6]: 2.63 µM
inhibition [7]: 31%
inhibition [9]: inactive
GI50 (MV4-11 [10]): 5.73 µM
inhibition [11]: inactive
inhibition [12]: inactive
Ki [13]: 5 µM
inhibition [17]: inactive
inhibition [23]: inactive
inhibition (Homo sapiens): inactive
inhibition [25]: inactive
inhibition [27]: Active
Structure (SMILES): COCCCNC(=O)c1sc2ncnc(Nc3cc(C)cn(C)c3=O)c2c1C
Activity (MV4-11 [1]): 72.5%
Activity (MV4-11 [2]): 12.5%
Activity (MV4-11 [4]): 6.9%
Activity (MV4-11 [5]): inactive
Activity (MV4-11 [8]): Active
Activity (MV4-11 [14]): Active
Activity (MV4-11 [15]): 4.52%
Activity (MV4-11 [16]): 8.1%
Activity (MV4-11 [18]): inactive
Activity (MV4-11 [19]): Active
Activity (MV4-11 [20]): 6%
Activity (MV4-11 [21]): 0.1%
Activity (MV4-11 [22]): inactive
Activity (MV4-11 [24]): 11.4%
Activity (MV4-11 [26]): 83.96%
